# TDP2 absorb = human TDP2 enzyme inhibitors, primary screen, biochemical, epi absorbance, recombinant enzyme; Tyrosyl-DNA phosphodiesterase 2 (Homo sapiens), O95551; T5PNP hydrolysis, p-nitrophenol absorbance 415 nm; AID 720702, 2013; inhibition, % at 12.8 µM; hit rate 0.34% among 370,000;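 active = inhibition above the mean of all tested compounds plus 3 SD, set per campaign, cut at about 25% in these data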;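 note: 0% = DMSO with enzyme and 100% = buffer with substrate but no TDP2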
#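 System – recombinant human TDP2 · Quantity – TDP2 enzyme at 120 nM final · Doses – single concentration, 12.8 µM nominal, with 1% DMSO · Incubation – 2 h at 37 °C · Measured by – epi absorbance of p-nitrophenol freed from T5PNP by hydrolysis · Read-out – % inhibition relative to enzyme-containing and enzyme-free wells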
# NSD2 inh = NSD2 histone methyltransferase inhibitors, primary screen, biochemical, AlphaScreen, single concentration, set 2; NSD2 peptide methylation, 120 min; inhibition, % at 12.5 µM; Histone-lysine N-methyltransferase NSD2 (Homo sapiens), O96028; hit rate 0.54% among 310,000; in the data active = inhibition above about 50%
# UHRF1 binding = UHRF1 methylated DNA binding inhibitors, primary screen, counter-screen for MBD2 inhibitor project, biochemical, TR-FRET, human UHRF1, single concentration | hit rate 0.75% among 370,000 | UHRF1 binding to methylated oligo | E3 ubiquitin-protein ligase UHRF1 (Homo sapiens), Q96T88 | inhibition, % at 4.4 µM; in the data active = inhibition above about 21%;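 note: UHRF1 SRA domain binding a hemimethylated CpG hairpin DNA probe; 0% = median of test compound wells and 100% = reference inhibitor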
# Target sequence (Q96T88 whole entry, looked up, the tested form may be a part): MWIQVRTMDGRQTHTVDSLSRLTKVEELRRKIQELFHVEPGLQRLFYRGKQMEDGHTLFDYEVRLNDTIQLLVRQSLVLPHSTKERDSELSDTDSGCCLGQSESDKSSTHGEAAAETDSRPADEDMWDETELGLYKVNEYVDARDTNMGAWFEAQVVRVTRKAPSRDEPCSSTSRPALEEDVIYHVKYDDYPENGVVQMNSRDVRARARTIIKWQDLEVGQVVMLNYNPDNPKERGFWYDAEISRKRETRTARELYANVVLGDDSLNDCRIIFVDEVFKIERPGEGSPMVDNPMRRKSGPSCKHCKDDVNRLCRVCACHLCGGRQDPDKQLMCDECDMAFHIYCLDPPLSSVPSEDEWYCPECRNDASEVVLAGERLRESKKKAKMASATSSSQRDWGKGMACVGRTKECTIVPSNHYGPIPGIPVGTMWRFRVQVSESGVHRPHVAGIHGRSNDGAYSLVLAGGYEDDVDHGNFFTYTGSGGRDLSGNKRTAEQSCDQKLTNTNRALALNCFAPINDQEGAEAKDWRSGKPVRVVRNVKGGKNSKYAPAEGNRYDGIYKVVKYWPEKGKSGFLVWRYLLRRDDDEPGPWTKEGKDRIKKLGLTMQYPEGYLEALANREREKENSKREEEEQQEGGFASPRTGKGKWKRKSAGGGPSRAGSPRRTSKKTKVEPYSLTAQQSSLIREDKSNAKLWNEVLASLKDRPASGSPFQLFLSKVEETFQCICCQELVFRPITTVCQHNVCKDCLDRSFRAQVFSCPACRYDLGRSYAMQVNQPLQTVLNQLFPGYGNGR
# MBD2 DNA inh = inhibitors of MBD2 binding to methylated DNA, primary screen, biochemical, TR-FRET, DNA-binding domain, human | Methyl-CpG-binding domain protein 2 (Homo sapiens), Q9UBB5 | MBD2 binding to methylated oligonucleotide | inhibition, % at 4.4 µM | hit rate 0.31% among 370,000 | AID 686964, 2013; in the data active = inhibition above about 13%
# CASP6 VEID inh = human caspase-6 inhibitors, primary screen, biochemical, VEID-R110 fluorescence, single point, set 2. AID 686996, 2013. inhibition, % at 12.5 µM. hit rate 0.53% among 350,000. purified caspase-6, Z-VEID-R110 cleavage fluorescence;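 active = mean inhibition across replicates at least about 35%, with every replicate also reaching that limit, limit read from the data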;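 note: 0% = median of neutral control wells and 100% = no fluorescence left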
# LEDGF integ inh = blockers of LEDGF/p75-dependent integrase strand transfer – biochemical, TR-FRET, high throughput, primary screen | hit rate 0.64% among 370,000 | inhibition, % at 3.7 µM | AID 743269, 2014 | TR-FRET IN-LEDGF/p75 DNA integration, Eu/Cy5;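 active = inhibition above the screen-wide mean plus 3 SD, cut at about 13% in these data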;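 note: signal is the Cy5 over europium emission ratio at 671 and 618 nm; 0% = plate median of compound wells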
# Numbers without * were called inactive; . = no result shown. An excerpt weighted towards active compounds, which were near 1.8% of everything screened.
SMILES,TDP2 absorb,NSD2 inh,UHRF1 binding,MBD2 DNA inh,CASP6 VEID inh,LEDGF integ inh
Cc1ccc2[nH]c3c(c2c1)CCCC3NCCO (stereo not drawn),-0.1,49.0,4.8,2.1,44.2*,-5.9
COc1ccc(CN(C)C[C@H]2Oc3c(NS(=O)(=O)c4c(C)noc4C)cccc3C(=O)N([C@H](C)CO)C[C@H]2C)cc1,.,.,.,.,-1.6,.
CC(NC(=O)C1CCN(S(=O)(=O)c2ccc3nc4c(c(C(=O)O)c3c2)CCCC4)CC1)c1ccccc1 (stereo not drawn),1.5,-0.6,-1.6,-1.4,51.9*,4.2
N#Cc1c(=O)c2nc(NCc3ccccc3)ncc2n2ccccc12,10.4,4.9,-11.6,-4.4,.,43.7*
Cc1cc(=O)n(Cc2ccccc2)c2ccccc12,7.0,-0.6,-1.3,0.9,-2.1,-0.7
CCOC(=O)CN1C(=O)S/C(=C\c2ccc(-c3cccc(C(=O)O)c3C)o2)C1=O,-4.5,5.4,3.6,-3.4,14.7,2.3
Cc1ccc2nc(-c3ccco3)c(Cc3ccsc3)n2c1,4.2,.,22.9*,7.4,7.5,-1.0
C[C@H]1CN([C@@H](C)CO)C(=O)c2cccc(NS(=O)(=O)c3cn(C)cn3)c2O[C@H]1CN(C)C,.,.,.,.,1.0,.
O=C(O)c1ccc2c(c1)[C@@H]1C=CC[C@@H]1[C@H](c1ccccn1)N2,25.8*,.,97.9*,90.6*,.,94.8*
CN(C)CC(=O)N1[C@H](C#N)[C@H](c2ccccc2-c2cccc(C(=O)N(C)C)c2)[C@H]1CO,.,.,.,.,3.2,.
COCC(=O)Nc1ccc2c(c1)C(=O)N(C)C[C@H](OC)[C@@H](C)CN(Cc1ccccc1)[C@@H](C)CO2,.,.,.,.,-7.6,.
Cc1cccc(-n2nc3c(c2NC(=O)c2ccco2)CSC3)c1C,-4.0,.,6.2,1.3,.,28.8*
CC1=C(C#N)C2(O)C(=O)c3ccccc3C2(O)N1 (stereo not drawn),-11.7,3.6,3.3,4.1,5.2,-10.4
C[C@H](CO)N1C[C@H](C)[C@H](CN(C)S(=O)(=O)CC(F)(F)F)OCc2ccccc2-c2ccccc2C1=O,.,.,.,.,-0.4,.
CO[C@@H]1CN(C)C(=O)c2cc(NC(C)=O)ccc2OC[C@@H](C)N(C(=O)C2CCC2)C[C@@H]1C,.,.,.,.,-1.9,.
COc1ccc(S(=O)(=O)N2CCOC23CCN(S(=O)(=O)c2ccc(C)cc2)CC3)cc1,-5.7,-5.5,1.2,2.9,52.1*,5.7
O=C(CCN1C(=O)/C(=C\C=C\c2ccccc2)SC1=S)Nc1ccc(C(=O)O)cc1,8.7,4.2,2.6,-2.0,49.0*,4.7
Cc1noc(C)c1S(=O)(=O)Nc1ccc2c(c1)CC(=O)N([C@@H](C)CO)C[C@@H](C)[C@@H](CN(C)C(=O)NC1CCCCC1)O2,.,.,.,.,-2.6,.
CCOC(=O)c1cccc(N2C(=O)Nc3ccccc3N2O)c1,-1.0,-0.6,22.5*,3.3,.,1.0
CCCCNc1c(-c2ccc(SC3CCCCC3)c(OC)c2)nc2ccc(Cl)cn12,23.9,.,23.7*,9.6,1.7,10.8
COc1cc(/C=C2\SC(c3ccc(C)cc3)=NC2=O)cc(OC)c1O,7.5,6.3,-4.8,-3.8,1.3,-2.8
C[C@@H]1CN([C@H](C)CO)C(=O)c2cc(NC(=O)Nc3ccc(C(F)(F)F)cc3)ccc2O[C@@H](C)CCCCO[C@@H]1CN(C)C(=O)Nc1cccc2ccccc12,.,.,.,.,-5.4,.
C[C@H]1CN([C@@H](C)CO)C(=O)c2cc(NC(=O)Cc3ccccc3)ccc2O[C@@H]1CN(C)S(=O)(=O)c1ccccc1,.,.,.,.,-2.5,.
CCCNC(=O)[C@H]1[C@H](CO)[C@H]2Cn3c(cccc3=O)[C@H]2N1CCC(F)(F)F,.,.,.,.,-2.5,.
CCNC(=O)[C@H]1[C@H](CO)[C@H]2Cn3c(ccc(-c4ccccc4F)c3=O)[C@@H]1N2CC1CC1,.,.,.,.,1.0,.
CCOC(=O)[C@@H]1[C@H]2COc3cc(OC)ccc3[C@H]2N2C(=O)N(c3cccc(F)c3)C(=O)[C@]12C,-6.4,.,-0.1,4.4,51.4*,0.3
Cn1nc(CC(=O)Nc2ncc(Br)s2)c2ccccc2c1=O,-0.4,-0.4,21.6*,7.0,.,-1.3

# Screening results deposited in PubChem BioAssay by several laboratories.
